# Reference: ChEMBL document CHEMBL1144865, “N-aminoimidazole derivatives inhibiting retroviral replication via a yet unidentified mode of action” (J Med Chem, 2003)
# System: Human immunodeficiency virus 1
# Assay: Concentration required to inhibit the viral (HIV-1 NL4.3 strain) cytopathic effect by 50% in MT-4 cells.
# Type: functional, organism-based
# Conditions: Human immunodeficiency virus 1, MT4
# Outline: (§1)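 Virus-infected MT-4 cells cultured with serial compound dilutions; viability measured 5 days after infection by MTT tetrazolium colorimetric read-out. The value is the concentration protecting 50% of cells from viral cytopathic effect. Averages ± SD from at least two independent experiments. HIV-2 and SIV stocks came from infected MT-4 culture supernatants.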
row,SMILES,IC50 [µM]
1,COc1cccc(NN2C(S)=NC(C)C2c2ccccc2)c1 (stereo unspecified),9.79
2,COC(=O)c1c(C)ncn1Nc1cccc(Cl)c1,> 107
3,Cc1nc(S)n(Nc2cccc3ccccc23)c1-c1ccccc1,6.58
4,Cc1nc(S)n(Nc2ccc(Cl)cc2)c1-c1ccccc1,> 134
5,CC1N=C(S)N(Nc2cccc(F)c2)C1c1ccccc1 (stereo unspecified),18.4
6,CC1N=C(S)N(Nc2cccc(Cl)c2)C1c1cccc(C(N)=O)c1 (stereo unspecified),> 42.2
7,SC1=NC2CCCCC2N1Nc1cccc(Cl)c1 (stereo unspecified),> 126
8,Cc1cc(C)cc(NN2C(S)=NC(C)C2c2ccccc2)c1 (stereo unspecified),0.87
9,Cc1nc(S)n(Nc2cccc(Cl)c2)c1-c1ccc(Cl)cc1,> 40.8
10,Cc1cccc(NN2C(S)=NC(C(C)C)C2c2ccccc2)c1 (stereo unspecified),> 42.6
11,Cc1c(-c2ccccc2)nc(S)n1Nc1cccc(Cl)c1,> 50

# Further lines, results first:
row,IC50 [µM],SMILES
1,> 260,Cc1ncn(Nc2cccc(Cl)c2)c1-c1cccc(C(N)=O)c1
2,> 266,CC1N=C(S)N(Nc2cccc(Cl)c2)C1C(=O)O (stereo unspecified)
3,> 44.7,Cc1cccc(Nn2cnc(C)c2-c2cccc(C#N)c2)c1
4,> 120,CC1N=C(S)N(Nc2cccc(Cl)c2)C1c1cccc(C(=O)O)c1 (stereo unspecified)
5,> 220,Cc1nc(S)n(Nc2ccc(F)cc2)c1-c1ccccc1
6,> 53,CSc1ccc(NN2C(S)=NC(C)C2c2ccccc2)cc1 (stereo unspecified)
7,> 162,Cc1cccc(Nn2cnc(C)c2-c2cccc(C(N)=O)c2)c1
8,> 147,CC1N=C(S)N(Nc2cc(Cl)ccc2Cl)C1c1ccccc1 (stereo unspecified)
9,> 351,Cc1ncn(Nc2ccccc2)c1C
10,> 191,CC1N=C(S)N(Nc2ccccc2)C1c1ccccc1 (stereo unspecified)
11,> 190,COC(=O)C1C(C)N=C(S)N1Nc1cccc(Cl)c1 (stereo unspecified)
12,> 259,CC1N=C(S)N(Nc2cccc(Cl)c2)C1C (stereo unspecified)
13,> 45.6,Cc1cccc(NN2C(S)=NC(C)C2c2cccc(C#N)c2)c1 (stereo unspecified)

# System: Human immunodeficiency virus 1
# Assay: Concentration required to inhibit the viral (HIV-1 IIIB strain) cytopathic effect by 50% in MT-4 cells.
# Type: functional, organism-based
# Conditions: Human immunodeficiency virus 1, MT4
# Outline: as §1
row,SMILES,IC50 [µM]
1,COc1cccc(NN2C(S)=NC(C)C2c2ccccc2)c1 (stereo unspecified),4.78
2,COC(=O)c1c(C)ncn1Nc1cccc(Cl)c1,> 107
3,Cc1nc(S)n(Nc2cccc3ccccc23)c1-c1ccccc1,5.55
4,Cc1nc(S)n(Nc2ccc(Cl)cc2)c1-c1ccccc1,> 134
5,CC1N=C(S)N(Nc2cccc(F)c2)C1c1ccccc1 (stereo unspecified),> 108
6,CC1N=C(S)N(Nc2cccc(Cl)c2)C1c1cccc(C(N)=O)c1 (stereo unspecified),> 42.2
7,SC1=NC2CCCCC2N1Nc1cccc(Cl)c1 (stereo unspecified),> 126
8,Cc1cc(C)cc(NN2C(S)=NC(C)C2c2ccccc2)c1 (stereo unspecified),1.03
9,Cc1nc(S)n(Nc2cccc(Cl)c2)c1-c1ccc(Cl)cc1,> 40.8
10,Cc1cccc(NN2C(S)=NC(C(C)C)C2c2ccccc2)c1 (stereo unspecified),> 42.6
11,Cc1c(-c2ccccc2)nc(S)n1Nc1cccc(Cl)c1,> 50

# Now from value to compound:
row,IC50 [µM],SMILES
1,> 260,Cc1ncn(Nc2cccc(Cl)c2)c1-c1cccc(C(N)=O)c1
2,> 266,CC1N=C(S)N(Nc2cccc(Cl)c2)C1C(=O)O (stereo unspecified)
3,> 44.7,Cc1cccc(Nn2cnc(C)c2-c2cccc(C#N)c2)c1
4,> 120,CC1N=C(S)N(Nc2cccc(Cl)c2)C1c1cccc(C(=O)O)c1 (stereo unspecified)
5,> 220,Cc1nc(S)n(Nc2ccc(F)cc2)c1-c1ccccc1
6,> 53,CSc1ccc(NN2C(S)=NC(C)C2c2ccccc2)cc1 (stereo unspecified)
7,> 162,Cc1cccc(Nn2cnc(C)c2-c2cccc(C(N)=O)c2)c1
8,> 147,CC1N=C(S)N(Nc2cc(Cl)ccc2Cl)C1c1ccccc1 (stereo unspecified)
9,> 351,Cc1ncn(Nc2ccccc2)c1C
10,> 191,CC1N=C(S)N(Nc2ccccc2)C1c1ccccc1 (stereo unspecified)
11,> 190,COC(=O)C1C(C)N=C(S)N1Nc1cccc(Cl)c1 (stereo unspecified)
12,> 259,CC1N=C(S)N(Nc2cccc(Cl)c2)C1C (stereo unspecified)
13,> 45.6,Cc1cccc(NN2C(S)=NC(C)C2c2cccc(C#N)c2)c1 (stereo unspecified)

# System: Human immunodeficiency virus 2
# Assay: Concentration required to inhibit the viral (HIV-2 ROD) cytopathic effect by 50% in MT-4 cells.
# Type: functional, organism-based, MT4
# Conditions: Human immunodeficiency virus 2, MT4
# Outline: as §1
row,SMILES,IC50 [µM]
1,COc1cccc(NN2C(S)=NC(C)C2c2ccccc2)c1 (stereo unspecified),> 38
2,COC(=O)c1c(C)ncn1Nc1cccc(Cl)c1,> 107
3,Cc1nc(S)n(Nc2cccc3ccccc23)c1-c1ccccc1,5.1
4,Cc1nc(S)n(Nc2ccc(Cl)cc2)c1-c1ccccc1,> 134
5,CC1N=C(S)N(Nc2cccc(F)c2)C1c1ccccc1 (stereo unspecified),> 108
6,CC1N=C(S)N(Nc2cccc(Cl)c2)C1c1cccc(C(N)=O)c1 (stereo unspecified),> 42.2
7,SC1=NC2CCCCC2N1Nc1cccc(Cl)c1 (stereo unspecified),> 126
8,Cc1cc(C)cc(NN2C(S)=NC(C)C2c2ccccc2)c1 (stereo unspecified),> 194
9,Cc1nc(S)n(Nc2cccc(Cl)c2)c1-c1ccc(Cl)cc1,> 40.8
10,Cc1cccc(NN2C(S)=NC(C(C)C)C2c2ccccc2)c1 (stereo unspecified),> 42.6
11,Cc1c(-c2ccccc2)nc(S)n1Nc1cccc(Cl)c1,> 50

# The next lines start with the values.
row,IC50 [µM],SMILES
1,> 260,Cc1ncn(Nc2cccc(Cl)c2)c1-c1cccc(C(N)=O)c1
2,> 266,CC1N=C(S)N(Nc2cccc(Cl)c2)C1C(=O)O (stereo unspecified)
3,> 44.7,Cc1cccc(Nn2cnc(C)c2-c2cccc(C#N)c2)c1
4,> 120,CC1N=C(S)N(Nc2cccc(Cl)c2)C1c1cccc(C(=O)O)c1 (stereo unspecified)
5,> 220,Cc1nc(S)n(Nc2ccc(F)cc2)c1-c1ccccc1
6,> 53,CSc1ccc(NN2C(S)=NC(C)C2c2ccccc2)cc1 (stereo unspecified)
7,> 162,Cc1cccc(Nn2cnc(C)c2-c2cccc(C(N)=O)c2)c1
8,> 147,CC1N=C(S)N(Nc2cc(Cl)ccc2Cl)C1c1ccccc1 (stereo unspecified)
9,> 351,Cc1ncn(Nc2ccccc2)c1C
10,> 191,CC1N=C(S)N(Nc2ccccc2)C1c1ccccc1 (stereo unspecified)
11,> 190,COC(=O)C1C(C)N=C(S)N1Nc1cccc(Cl)c1 (stereo unspecified)
12,> 259,CC1N=C(S)N(Nc2cccc(Cl)c2)C1C (stereo unspecified)
13,> 45.6,Cc1cccc(NN2C(S)=NC(C)C2c2cccc(C#N)c2)c1 (stereo unspecified)

# System: Human immunodeficiency virus 1
# Assay: Concentration required to inhibit the viral (HIV-1 NNRTI resistant strain) cytopathic effect by 50% in MT-4 cells.
# Type: functional, organism-based
# Conditions: Human immunodeficiency virus 1, MT4
# Outline: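 MT-4 cells infected with HIV-1(III_B)-derived strain S0561945 (K103N + Y181C RT mutations, NNRTI-resistant). Cultured with varying compound concentrations; viability read on day 5 post-infection by MTT tetrazolium colorimetry. Value is the concentration giving 50% protection against virus-induced cytopathic effect. Cytotoxicity measured in parallel on mock-infected cells at day 5. Averages ± SD from at least two independent experiments.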
row,SMILES,IC50 [µM]
1,COc1cccc(NN2C(S)=NC(C)C2c2ccccc2)c1 (stereo unspecified),> 38
2,Cc1nc(S)n(Nc2cccc3ccccc23)c1-c1ccccc1,11.9
3,CC1N=C(S)N(Nc2cccc(F)c2)C1c1ccccc1 (stereo unspecified),≥ 43.4
4,Cc1cc(C)cc(NN2C(S)=NC(C)C2c2ccccc2)c1 (stereo unspecified),> 194
5,Cc1nc(S)n(Nc2cccc(Cl)c2)c1-c1ccc(Cl)cc1,> 40.8
6,Cc1cccc(NN2C(S)=NC(C(C)C)C2c2ccccc2)c1 (stereo unspecified),> 42.6

# System: Simian immunodeficiency virus
# Assay: Concentration required to inhibit the viral (SIV mac251) cytopathic effect by 50% in MT-4 cells.
# Type: functional, organism-based, MT4
# Conditions: Simian immunodeficiency virus, mac251, MT4
# Outline: as §1
row,SMILES,IC50 [µM]
1,COc1cccc(NN2C(S)=NC(C)C2c2ccccc2)c1 (stereo unspecified),> 38
2,COC(=O)c1c(C)ncn1Nc1cccc(Cl)c1,> 107
3,Cc1nc(S)n(Nc2cccc3ccccc23)c1-c1ccccc1,4.68
4,Cc1nc(S)n(Nc2ccc(Cl)cc2)c1-c1ccccc1,> 134
5,CC1N=C(S)N(Nc2cccc(F)c2)C1c1ccccc1 (stereo unspecified),33.8
6,CC1N=C(S)N(Nc2cccc(Cl)c2)C1c1cccc(C(N)=O)c1 (stereo unspecified),> 42.2
7,SC1=NC2CCCCC2N1Nc1cccc(Cl)c1 (stereo unspecified),> 126
8,Cc1cc(C)cc(NN2C(S)=NC(C)C2c2ccccc2)c1 (stereo unspecified),> 194
9,Cc1nc(S)n(Nc2cccc(Cl)c2)c1-c1ccc(Cl)cc1,7.71
10,Cc1cccc(NN2C(S)=NC(C(C)C)C2c2ccccc2)c1 (stereo unspecified),> 42.6
11,Cc1c(-c2ccccc2)nc(S)n1Nc1cccc(Cl)c1,> 50

# The next lines start with the values.
row,IC50 [µM],SMILES
1,> 260,Cc1ncn(Nc2cccc(Cl)c2)c1-c1cccc(C(N)=O)c1
2,> 266,CC1N=C(S)N(Nc2cccc(Cl)c2)C1C(=O)O (stereo unspecified)
3,> 44.7,Cc1cccc(Nn2cnc(C)c2-c2cccc(C#N)c2)c1
4,> 120,CC1N=C(S)N(Nc2cccc(Cl)c2)C1c1cccc(C(=O)O)c1 (stereo unspecified)
5,> 220,Cc1nc(S)n(Nc2ccc(F)cc2)c1-c1ccccc1
6,> 53,CSc1ccc(NN2C(S)=NC(C)C2c2ccccc2)cc1 (stereo unspecified)
7,> 162,Cc1cccc(Nn2cnc(C)c2-c2cccc(C(N)=O)c2)c1
8,> 147,CC1N=C(S)N(Nc2cc(Cl)ccc2Cl)C1c1ccccc1 (stereo unspecified)
9,> 351,Cc1ncn(Nc2ccccc2)c1C
10,> 191,CC1N=C(S)N(Nc2ccccc2)C1c1ccccc1 (stereo unspecified)
11,> 190,COC(=O)C1C(C)N=C(S)N1Nc1cccc(Cl)c1 (stereo unspecified)
12,> 259,CC1N=C(S)N(Nc2cccc(Cl)c2)C1C (stereo unspecified)
13,> 45.6,Cc1cccc(NN2C(S)=NC(C)C2c2cccc(C#N)c2)c1 (stereo unspecified)

# System: MT4
# Assay: Concentration that reduced the MT-4 cell viability by 50%.
# Type: functional, Homo sapiens
# Conditions: Homo sapiens, MT4
# Outline: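 Mock-infected MT-4 cells, run in parallel with the antiviral assay, were exposed to compound. Viability on day 5 was read by MTT colorimetry. The value is the concentration lowering viability by 50%. Averages ± SD from at least two independent experiments.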
row,SMILES,CC50 [µM]
1,COc1cccc(NN2C(S)=NC(C)C2c2ccccc2)c1 (stereo unspecified),38
2,Cc1ncn(Nc2cccc(Cl)c2)c1-c1cccc(C(N)=O)c1,260
3,COC(=O)c1c(C)ncn1Nc1cccc(Cl)c1,107
4,Cc1nc(S)n(Nc2cccc3ccccc23)c1-c1ccccc1,32
5,CC1N=C(S)N(Nc2cccc(Cl)c2)C1C(=O)O (stereo unspecified),266
6,Cc1cccc(Nn2cnc(C)c2-c2cccc(C#N)c2)c1,44.7
7,CC1N=C(S)N(Nc2cccc(Cl)c2)C1c1cccc(C(=O)O)c1 (stereo unspecified),120
8,Cc1nc(S)n(Nc2ccc(Cl)cc2)c1-c1ccccc1,134
9,CC1N=C(S)N(Nc2cccc(F)c2)C1c1ccccc1 (stereo unspecified),108
10,Cc1nc(S)n(Nc2ccc(F)cc2)c1-c1ccccc1,220
11,CC1N=C(S)N(Nc2cccc(Cl)c2)C1c1cccc(C(N)=O)c1 (stereo unspecified),42.2
12,CSc1ccc(NN2C(S)=NC(C)C2c2ccccc2)cc1 (stereo unspecified),53
13,Cc1cccc(Nn2cnc(C)c2-c2cccc(C(N)=O)c2)c1,162
14,SC1=NC2CCCCC2N1Nc1cccc(Cl)c1 (stereo unspecified),126
15,Cc1cc(C)cc(NN2C(S)=NC(C)C2c2ccccc2)c1 (stereo unspecified),194
16,CC1N=C(S)N(Nc2cc(Cl)ccc2Cl)C1c1ccccc1 (stereo unspecified),147
17,Cc1ncn(Nc2ccccc2)c1C,351
18,CC1N=C(S)N(Nc2ccccc2)C1c1ccccc1 (stereo unspecified),191
19,Cc1nc(S)n(Nc2cccc(Cl)c2)c1-c1ccc(Cl)cc1,40.8
20,COC(=O)C1C(C)N=C(S)N1Nc1cccc(Cl)c1 (stereo unspecified),190
21,CC1N=C(S)N(Nc2cccc(Cl)c2)C1C (stereo unspecified),259
22,Cc1cccc(NN2C(S)=NC(C(C)C)C2c2ccccc2)c1 (stereo unspecified),42.6
23,Cc1c(-c2ccccc2)nc(S)n1Nc1cccc(Cl)c1,50
24,Cc1cccc(NN2C(S)=NC(C)C2c2cccc(C#N)c2)c1 (stereo unspecified),45.6
